Experimental data gathered from unrelated publications.
Each line is one published result; the experiments were not run side by side.
mraY: mraY (Staphylococcus aureus, UniProt Q2FZ93)
DCLK3: Serine/threonine-protein kinase DCLK3 (DCLK3, Homo sapiens, UniProt Q9C098)

| Structure (SMILES) | target | test | system | setting | endpoint | result |
| --- | --- | --- | --- | --- | --- | --- |
| CCCC[C@H](NC(=O)[C@H](Cc1c[nH]c2ccccc12)N(C)C(=O)C1(O)C[C@H](O)[C@@H](NC(C)=O)[C@H]([C@H](O)[C@H](O)CO)O1)C(=O)N[C@@H](CC(=O)O)C(=O)N[C@@H](Cc1cccc(Br)c1)C(N)=O (stereo partly drawn) | Gastrin/cholecystokinin type B receptor (CCKBR, Homo sapiens, UniProt P32239) | β-arrestin recruitment, agonist | HTLA |  | Emax | 102% |
| Cc1cc(-c2ccnc3[nH]cc(F)c23)cc(F)c1[C@@]1(O)[C@H](C)CN(C(=O)CN)C[C@@H]1C | Rho-associated protein kinase 1 (ROCK1, Homo sapiens, UniProt Q13464) | enzyme activity, inhibitor |  | 0.1 µM | remaining activity | 13.5% |
| CCCCCCC#Cc1cncc(-c2nnc(SC[C@H]3O[C@@H](n4ccc(=O)[nH]c4=O)[C@H](O)[C@@H]3O)n2CCO)c1 | mraY | cell-free assay, inhibitor |  | 250 µM | inhibition | 22% |
| C[C@]1(O)CCCN(c2nc(Nc3ccc(S(=O)(=O)N[C@H]4CC[C@H](CN5CCN(c6ccc(C7CCC(=O)NC7=O)cc6F)CC5)CC4)cc3Cl)ncc2C(F)(F)F)C1 (stereo partly drawn) | DCLK3 | binding, competition with immobilised ligand |  | 1 µM | remaining binding | 52% |
| CCN1/C(=C/C(C)=O)Sc2ccc(F)cc21 | B2 bradykinin receptor (BDKRB2, Homo sapiens, UniProt P30411) | ligand displacement, radioligand |  | 10 µM | inhibition | 0% |
| Cc1cc(S(=O)(=O)N[C@H]2CC[C@H](CN3CCN(c4ccc(C5CCC(=O)NC5=O)cc4F)CC3)CC2)ccc1Nc1ncc(C(F)(F)F)c(N2CCC[C@](C)(O)C2)n1 (stereo partly drawn) | Aurora kinase C (AURKC, Homo sapiens, UniProt Q9UQB9) | binding, competition with immobilised ligand |  | 1 µM | remaining binding | 50% |
| CCCCCCC#Cc1cncc(-c2nnc(SCc3ccc([N+](=O)[O-])o3)n2CCCN)c1 | mraY | cell-free assay, inhibitor |  | 250 µM | inhibition | 71% |
| C[C@H](NC(=O)C(=O)Nc1ccccc1C(C)(C)C)C(=O)N[C@@H](CC(=O)O)C(=O)COc1c(F)c(F)cc(F)c1F | Caspase-4 (CASP4, Homo sapiens, UniProt P49662) | enzyme activity, inhibitor |  |  | kinact/KI | 19200 M⁻¹ s⁻¹ |
| CCCCC(=O)Nc1ccc(-c2ccc3ncn(CCC)c(=O)c3c2)cn1 | Serine/threonine-protein kinase SIK1 (SIK1, Homo sapiens, UniProt P57059) | binding, competition with immobilised ligand |  | 0.5 µM | remaining binding | 79% |
| CCCCCCC#Cc1cncc(-c2nnc(SCc3cc([N+](=O)[O-])cc([N+](=O)[O-])c3)n2C2CCNCC2)c1 | mraY | cell-free assay, inhibitor |  | 250 µM | inhibition | > 80% |
| NC/C(=C\F)COc1cccc(Cn2c(=S)[nH]c(=O)c3[nH]cnc32)c1 | Melatonin receptor type 1A (MTNR1A, Homo sapiens, UniProt P48039) | ligand displacement, radioligand |  | 10 µM | inhibition | < 50% |
| CCCCCCC#Cc1cncc(-c2nnc(SCc3cc([N+](=O)[O-])cc([N+](=O)[O-])c3)n2CCOC2OC(CN)C(O)C2O)c1 (stereo not drawn) | mraY | cell-free assay, inhibitor |  | 250 µM | inhibition | > 80% |
| C[C@]1(O)CCCN(c2nc(Nc3ccc(S(=O)(=O)N[C@H]4CC[C@H](CN5CCN(c6ccc(C7CCC(=O)NC7=O)cc6F)CC5)CC4)cc3F)ncc2C(F)(F)F)C1 (stereo partly drawn) | DCLK3 | binding, competition with immobilised ligand |  | 1 µM | remaining binding | 43% |
| COc1ccc2oc(-c3ccc4nc(N)oc4c3)c/c(=N\c3ccccc3NC(=O)CCN)c2c1 | Mitogen-activated protein kinase kinase kinase 8 (MAP3K8, Homo sapiens, UniProt P41279) | binding |  | 1 µM | remaining binding | 104% |
| C1=C/COCc2cc(ccc2OCCN2CCCC2)Nc2nccc(n2)-c2cccc(c2)COC/1 | Receptor-type tyrosine-protein kinase FLT3 (FLT3, Homo sapiens, UniProt P36888, R834Q) | binding |  | 0.1 µM | remaining binding | 17% |
